Measured values published in ChEMBL document CHEMBL1221316, “Synthesis of new oxathiazinane dioxides and their in vitro cancer cell growth inhibitory activity” (Bioorg Med Chem Lett, 2010).

Key:
SK-BR-3 [1] = assay: Cytotoxicity against human SKBR3 cells assessed as cell viability at 100 uM after 72 hrs by MTS assay; format: functional; conditions: SK-BR-3, 72 h, read-out: Activity
How it was run: (§1)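 SKBR3 breast cancer cells were exposed to compound for 72 h. Viability was measured by MTS and reported as % viability at each of five concentrations: 6.25, 12.5, 25, 50 and 100. A viability-versus-concentration plot was also made.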

SK-BR-3 [2] = assay: Cytotoxicity against human SKBR3 cells assessed as cell viability at 12.5 uM after 72 hrs by MTS assay; format: functional; conditions: SK-BR-3, 72 h, read-out: Activity; how it was run: as §1
SK-BR-3 [3] = assay: Cytotoxicity against human SKBR3 cells assessed as cell viability at 25 uM after 72 hrs by MTS assay; format: functional; conditions: SK-BR-3, 72 h, read-out: Activity; how it was run: as §1
SK-BR-3 [4] = assay: Cytotoxicity against human SKBR3 cells assessed as cell viability at 6.25 uM after 72 hrs by MTS assay; format: functional; conditions: SK-BR-3, 72 h, read-out: Activity; how it was run: as §1
SK-BR-3 [5] = assay: Cytotoxicity against human SKBR3 cells assessed as cell viability at 50 uM after 72 hrs by MTS assay; format: functional; conditions: SK-BR-3, 72 h, read-out: Activity; how it was run: as §1
SK-BR-3 [6] = assay: Cytotoxicity against human SKBR3 cells after 72 hrs by MTS assay; format: functional, cell-based; conditions: SK-BR-3, 72 h; how it was run: as §1

`O=S1(=O)COC[C@H](COCc2ccccc2)N1` was tested, and the viability at 100 µM (SK-BR-3 [1]) was 22%, the viability at 12.5 µM (SK-BR-3 [2]) was 94% and the viability at 25 µM (SK-BR-3 [3]) was 78%. It also gave a viability at 6.25 µM (SK-BR-3 [4]) of 100% and a viability at 50 µM (SK-BR-3 [5]) of 51%.

For `O=S1(=O)COC[C@H](COCc2ccccc2)N1Cc1ccccc1`, the viability at 100 µM (SK-BR-3 [1]) was 96%, the viability at 12.5 µM (SK-BR-3 [2]) was 80% and the viability at 25 µM (SK-BR-3 [3]) was 82%. The viability at 6.25 µM (SK-BR-3 [4]) was 81% and the viability at 50 µM (SK-BR-3 [5]) was 87%.

Molecule `O=S1(=O)COC[C@@H](COCc2ccc(F)cc2)N1Cc1ccccc1` has a viability at 100 µM (SK-BR-3 [1]) of 96%, a viability at 12.5 µM (SK-BR-3 [2]) of 86% and a viability at 25 µM (SK-BR-3 [3]) of 88%. It also gave a viability at 6.25 µM (SK-BR-3 [4]) of 93% and a viability at 50 µM (SK-BR-3 [5]) of 99%.

For `CCCCCCCC/C=C\CCCCCCCCOC[C@@H]1COCS(=O)(=O)N1C`, the viability at 100 µM (SK-BR-3 [1]) was 65%, the viability at 12.5 µM (SK-BR-3 [2]) was 71% and the viability at 25 µM (SK-BR-3 [3]) was 65%. For the same molecule, the viability at 6.25 µM (SK-BR-3 [4]) was 72% and the viability at 50 µM (SK-BR-3 [5]) was 65%.

Molecule `O=S1(=O)COC[C@@H](COCc2ccc(-c3ccc(CBr)cc3)cc2)N1` has a viability at 100 µM (SK-BR-3 [1]) of 10%, a viability at 12.5 µM (SK-BR-3 [2]) of 34% and a viability at 25 µM (SK-BR-3 [3]) of 10%. For the same molecule, the viability at 6.25 µM (SK-BR-3 [4]) was 66%, the viability at 50 µM (SK-BR-3 [5]) was 10% and the IC50 (SK-BR-3 [6]) was 10 µM.

`O=S1(=O)COC[C@@H](COCc2ccccc2)N1Cc1ccccc1` gave a viability at 100 µM (SK-BR-3 [1]) of 82%, a viability at 12.5 µM (SK-BR-3 [2]) of 82% and a viability at 25 µM (SK-BR-3 [3]) of 88%. For the same molecule, the viability at 6.25 µM (SK-BR-3 [4]) was 89% and the viability at 50 µM (SK-BR-3 [5]) was 83%.

`CCCCCCCC/C=C\CCCCCCCCOC[C@@H]1COCS(=O)(=O)N1Cc1ccccc1` gave a viability at 100 µM (SK-BR-3 [1]) of 100%, a viability at 12.5 µM (SK-BR-3 [2]) of 100% and a viability at 25 µM (SK-BR-3 [3]) of 99%. For the same molecule, the viability at 6.25 µM (SK-BR-3 [4]) was 100% and the viability at 50 µM (SK-BR-3 [5]) was 100%.

Molecule `CN1[C@H](COCc2ccc(-c3ccccc3)cc2)COCS1(=O)=O` has a viability at 100 µM (SK-BR-3 [1]) of 52%, a viability at 12.5 µM (SK-BR-3 [2]) of 66% and a viability at 25 µM (SK-BR-3 [3]) of 60%. For the same molecule, the viability at 6.25 µM (SK-BR-3 [4]) was 89% and the viability at 50 µM (SK-BR-3 [5]) was 61%.

With `CN1[C@H](COCc2ccccc2)COCS1(=O)=O` the viability at 100 µM (SK-BR-3 [1]) was 82%, the viability at 12.5 µM (SK-BR-3 [2]) was 81% and the viability at 25 µM (SK-BR-3 [3]) was 88%. For the same molecule, the viability at 6.25 µM (SK-BR-3 [4]) was 85% and the viability at 50 µM (SK-BR-3 [5]) was 83%.

`O=S1(=O)COC[C@@H](COCc2ccc(-c3ccccc3)cc2)N1` showed a viability at 100 µM (SK-BR-3 [1]) of 46%, a viability at 12.5 µM (SK-BR-3 [2]) of 75% and a viability at 25 µM (SK-BR-3 [3]) of 75%. For the same molecule, the viability at 6.25 µM (SK-BR-3 [4]) was 75% and the viability at 50 µM (SK-BR-3 [5]) was 44%.

`CN1[C@H](COCc2ccc3ccccc3c2)COCS1(=O)=O` showed a viability at 100 µM (SK-BR-3 [1]) of 74%, a viability at 12.5 µM (SK-BR-3 [2]) of 82% and a viability at 25 µM (SK-BR-3 [3]) of 73%. It also gave a viability at 6.25 µM (SK-BR-3 [4]) of 81% and a viability at 50 µM (SK-BR-3 [5]) of 74%.

Molecule `O=S1(=O)COC[C@@H](COCc2ccccc2)N1` has a viability at 100 µM (SK-BR-3 [1]) of 16%, a viability at 12.5 µM (SK-BR-3 [2]) of 100% and a viability at 25 µM (SK-BR-3 [3]) of 100%. It also gave a viability at 6.25 µM (SK-BR-3 [4]) of 100% and a viability at 50 µM (SK-BR-3 [5]) of 80%.

In the case of `COc1cccc(COC[C@@H]2COCS(=O)(=O)N2Cc2ccccc2)c1`, the viability at 100 µM (SK-BR-3 [1]) is reported as 89%, the viability at 12.5 µM (SK-BR-3 [2]) is reported as 100% and the viability at 25 µM (SK-BR-3 [3]) is reported as 100%. It also gave a viability at 6.25 µM (SK-BR-3 [4]) of 100% and a viability at 50 µM (SK-BR-3 [5]) of 96%.

In the case of `CCCCCCCC/C=C\CCCCCCCCOC[C@H]1COCS(=O)(=O)N1Cc1ccccc1`, the viability at 100 µM (SK-BR-3 [1]) is reported as 96%, the viability at 12.5 µM (SK-BR-3 [2]) is reported as 81% and the viability at 25 µM (SK-BR-3 [3]) is reported as 81%. The viability at 6.25 µM (SK-BR-3 [4]) was 71% and the viability at 50 µM (SK-BR-3 [5]) was 82%.

Work on `O=S1(=O)COC[C@H](COCc2ccc(-c3ccc(CBr)cc3)cc2)N1` yielded a viability at 100 µM (SK-BR-3 [1]) of 20%, a viability at 12.5 µM (SK-BR-3 [2]) of 81% and a viability at 25 µM (SK-BR-3 [3]) of 26%. The viability at 6.25 µM (SK-BR-3 [4]) was 99%, the viability at 50 µM (SK-BR-3 [5]) was 18% and the IC50 (SK-BR-3 [6]) was 10 µM.

For `O=C(OC[C@@H]1COCS(=O)(=O)N1Cc1ccccc1)c1ccccc1`, the viability at 100 µM (SK-BR-3 [1]) was 100%, the viability at 12.5 µM (SK-BR-3 [2]) was 98% and the viability at 25 µM (SK-BR-3 [3]) was 88%. The viability at 6.25 µM (SK-BR-3 [4]) was 81% and the viability at 50 µM (SK-BR-3 [5]) was 89%.
